The values below come from ChEMBL document CHEMBL2086384, “Chiral cyclohexane 1,3-diones as inhibitors of mutant SOD1-dependent protein aggregation for the treatment of ALS” (ACS Med Chem Lett, 2012).

The source made the active and inactive calls. The calls are words filed in the database; no cut-off is given here. Bounds are passed on as bounds.

Series [1] in a line: Inhibition of SOD1 G93A mutant-induced protein aggregation in MG132-treated rat PC12 cells assessed as decrease in cell death incubated for 24 hrs prior to MG132 treatment measured after 48 hrs by Calcein-AM staining method. It is filed as cell-based. Conditions: PC-12.
Series [2] has as its system Cerebral cortex neuron. Nature of the series: Inhibition of SOD1 G93A mutant-induced protein aggregation in MG132-treated rat primary cortical neurons assessed as decrease in cell death up to 100 uM incubated for 24 hrs prior to MG132 treatment measured after 48 hrs by Calcein-AM staining method. It counts as cell-based.
Series [3] deals with Mus musculus. As to the kind of experiment: Increase in life span of transgenic mouse expressing human SOD1 G93A mutant at 22 mg/kg. It is filed as functional.
The test system of another series is Caco-2. As to the kind of experiment: Efflux ratio of apparent permeability from basal to apical to apical to basal side of human Caco2 cells at 50 uM after 2 hrs. It is filed as ADME, cell-based. Conditions: caco-2, 2 h.
Series [4] relates to Liver microsomes. Nature of the series: Half life in human liver microsomes at 1 uM after 1 hr in absence of NADPH. It counts as ADME, Microsome. A digest of the protocol: (§1)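 Human or mouse liver microsomes; test compound at 1 μM, incubated at 37 °C for 1 h with and without NADPH. Intrinsic clearance given in mL/min/kg and half-life in min.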
Series [5] in a line: Apparent permeability of the compound from basal to apical side of human Caco2 cells at 50 uM after 2 hrs. It is filed as ADME, cell-based. As to conditions: Caco-2.
The nature of series [6]: Aqueous solubility of the compound in DMSO after 1 hr by spectrophotometry. It counts as physicochemical. A digest of the protocol: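 Aqueous solubility: DMSO stock diluted into PBS to a final 1% DMSO. The limit was taken as the highest concentration showing no precipitation.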
For series [7], the system named is Liver. As to the kind of experiment: Half life in mouse liver microsomes at 1 uM after 1 hr in presence of NADPH. It counts as ADME, Microsome. A digest of the protocol:
as §1

In series [8] the test system is Liver. As to the kind of experiment: Half life in mouse liver microsomes at 1 uM after 1 hr in absence of NADPH. It counts as ADME, Microsome. A digest of the protocol:
as §1

Series [9] concerns Liver microsomes. Nature of the series: Half life in human liver microsomes at 1 uM after 1 hr in presence of NADPH. It is filed as ADME, Microsome. The method, boiled down: as §1
The nature of series [10]: Apparent permeability of the compound from apical to basal side of human Caco2 cells at 50 uM after 2 hrs. It counts as ADME, cell-based. As to conditions: Caco-2.
Series [11] in a line: Intrinsic clearance in human liver microsomes at 1 uM after 1 hr in absence of NADPH. As to conditions: read-out: CLH. It counts as ADME, Microsome. A digest of the protocol:
as §1

The nature of series [12]: Half life in plasma. It is filed as ADME, cell-free.
Series [13] in a line: Half life in blood at 500 mg/kg, ip. It counts as ADME, organism-based. More on the design: dose 500 mg/kg, route intraperitoneal. The method, boiled down:
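Compound given i.p. at 500 mg/kg. Concentrations were measured in blood, with brain levels sampled in the same study. The half-life was taken from the blood time course.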

Series [14] relates to Cerebral cortex neuron. As to the kind of experiment: Inhibition of SOD1 G93A mutant-induced protein aggregation in MG132-treated rat primary cortical neurons assessed as decrease in cell death at 3 uM incubated for 24 hrs prior to MG132 treatment measured after 48 hrs by Calcein-AM staining method. It is filed as cell-based.
Series [15] is described as follows: Tmax in brain at 500 mg/kg, ip. It is filed as ADME, organism-based. More on the design: dose 500 mg/kg, route intraperitoneal. A digest of the protocol: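 Compound given as a single intraperitoneal dose of 500 mg/kg. Levels were followed over time in both blood and brain. Tmax is the time at which the brain concentration peaked.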
In series [16] the test system is Mus musculus. Nature of the series: Increase in life span of transgenic mouse expressing human SOD1 G93A mutant assessed as survival at 30 mg/kg administered QD until death (reference value: 125.7+/-4.3 days). It is filed as functional. The method, boiled down: (§2)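 Transgenic mice expressing human G93A mutant SOD1, cohorts matched for age (±3 days) and "f" generation, drawn from multiple litters. Dosed 10, 20 or 30 mg/kg once daily from 6 weeks of age until end of life; untreated G93A mice served as controls. Survival read out by Kaplan-Meier plot and reported as mean ± value in days, with p values.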

Series [17] deals with Liver microsomes. As to the kind of experiment: Drug metabolism in rat liver microsomes at 10 uM after 1 hr by LC-PDA-MS/MS analysis. It is filed as ADME, Microsome.
The nature of series [18]: Toxicity in mouse administered BID. It counts as organism-based. As to conditions: in vivo. A digest of the protocol:
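Tolerable dose range found in wild-type mice by escalating the dose given b.i.d.; maximum tolerated dose taken as the read-out.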

Series [19] in a line: Drug uptake in brain at 500 mg/kg, ip. It counts as ADME, organism-based. More on the design: dose 500 mg/kg, route intraperitoneal. As to conditions: in vivo, read-out: Drug uptake. The method, boiled down: (§3)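 Single i.p. dose of 500 mg/kg in mice. Blood and brain levels were sampled over time to find the maximum level and Tmax.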
Series [20] deals with Mus musculus. As to the kind of experiment: Increase in life span of transgenic mouse expressing human SOD1 G93A mutant assessed as survival at 10 mg/kg administered QD until death (reference value: 125.7+/-4.3 days). It is filed as functional. A digest of the protocol:
as §2

The nature of series [21]: Drug uptake in blood at 500 mg/kg, ip at 12 hrs. It counts as ADME, organism-based. More on the design: dose 500 mg/kg, route intraperitoneal. Conditions: read-out: Drug uptake. The method, boiled down: as §3
Series [22] concerns Mus musculus. Nature of the series: Increase in life span of transgenic mouse expressing human SOD1 G93A mutant at 20 mg/kg administered QD until death relative to untreated-control. It counts as functional. A digest of the protocol: as §2
Series [23] concerns Cerebral cortex neuron. As to the kind of experiment: Inhibition of SOD1 G93A mutant-induced protein aggregation in MG132-treated rat primary cortical neurons assessed as decrease in cell death at 10 uM incubated for 24 hrs prior to MG132 treatment measured after 48 hrs by Calcein-AM staining method. It is filed as cell-based.

As for `C[C@@H](Oc1cc(C(F)(F)F)cc(C(F)(F)F)c1)C1CC(=O)CC(=O)C1`, the EC50 in series [1] is 1300 nM. The inhibition entry in the series with Cerebral cortex neuron [2] was “Active”.
As to `Nc1nc2ccc(OC(F)(F)F)cc2s1` [RILUZOLE], the survival at 22 mg/kg in the series with Mus musculus [3] stood at 10%.
Regarding `O=C1CC(=O)CC(C2CC2c2cc(C(F)(F)F)cc(C(F)(F)F)c2)C1` (racemic), the EC50 in series [1] was 1000 nM. The inhibition result with Cerebral cortex neuron [2] was “Active”.
As for `O=C1CC(=O)CC([C@@H]2C[C@H]2c2cc(C(F)(F)F)cc(C(F)(F)F)c2)C1`, the Ratio in the series on Caco-2 is on record as 0.1. In addition, the t1/2 is > 3 h in the series on Liver microsomes [4]; 0.467 h with Liver [7]; 0.617 h with Liver [8]; 0.817 h in the series on Liver microsomes [9]; 1.18 h in [12]. Moreover, the Papp B→A at 2 h, 50 µM in series [5] was determined as 1.1 ×10⁻⁶ cm/s. Also, the EC50 in [1] was 800 nM. Further, in the series with Cerebral cortex neuron [2], the inhibition result is “Active”. Also, the solubility result in [6] is on record as “>= 100 uM”. Also, the Papp A→B at 2 h, 50 µM in series [10] amounted to 21.7 ×10⁻⁶ cm/s. In addition, in series [11], the CLint scaled at 1 µM was 12 mL/min/kg.
As to `O=C1CC(=O)CC(c2cc(C(F)(F)F)cc(C(F)(F)F)c2)C1`, the EC50 in series [1] was 700 nM. The inhibition result in the series on Cerebral cortex neuron [2] was “inactive”.
In the case of `O=C1CC(=O)CC([C@H]2C[C@@H]2c2cc(C(F)(F)F)cc(C(F)(F)F)c2)C1`, the EC50 in [1] was 1390 nM. In the series on Cerebral cortex neuron [2], the inhibition entry is “Active”.
For `C[C@H](Oc1cc(C(F)(F)F)cc(C(F)(F)F)c1)C1CC(=O)CC(=O)C1`, the Ratio with Caco-2 was found to be 0.1. For the same compound, the t1/2 was > 3 h in the series with Liver microsomes [4], 0.867 h with Liver [7], 0.867 h in the series on Liver [8] and > 1 h in [12]. Besides, the Papp B→A at 2 h, 50 µM in series [5] was 1.5 ×10⁻⁶ cm/s. Also, in series [1], the EC50 was 300 nM. Moreover, the inhibition result with Cerebral cortex neuron [2] was “Active”. The half-life in [13] was 12 h. For the same compound, the inhibition in the series with Cerebral cortex neuron [14] was > 90%. The time of peak concentration (Tmax) in [15] was 12 h. In addition, the Survival was 127.9 days in the series with Mus musculus [16] and 139.2 days with Mus musculus [20]. In addition, in [6], the solubility result is “>= 100 uM”. The Drug metabolism result in the series on Liver microsomes [17] is given as “Active”. Moreover, the MTD in series [18] was 1280 mg/kg. Moreover, the concentration in series [19] is 8.3 µM. Further, the Papp A→B at 2 h, 50 µM in [10] stood at 24.1 ×10⁻⁶ cm/s. Besides, the CLint scaled at 1 µM in [11] came to 10 mL/min/kg. For the same compound, in series [21], the concentration at 12 h was 245 µM. The survival at 20 mg/kg in the series with Mus musculus [22] stood at 13%.
Regarding `CC(Oc1cc(C(F)(F)F)cc(C(F)(F)F)c1)C1CC(=O)CC(=O)C1` (racemic), in series [1], the EC50 is 700 nM. In addition, the inhibition result in the series on Cerebral cortex neuron [2] is “Active”.
Regarding `O=c1cc(COc2cc(Cl)cc(Cl)c2)[nH][nH]1`, the inhibition result with Cerebral cortex neuron [23] is “Active”.
